Test results reported in ChEMBL document CHEMBL1909581, “Growth inhibition of human lung cancer cells via down-regulation of epidermal growth factor receptor signaling by yuanhuadine, a daphnane diterpene from Daphne genkwa” (J Nat Prod, 2011).
The source made the active and inactive calls. The calls are words filed in the database; no cut-off is given here.

Assays:
A549 [1] = assay: Antitumor activity against human A549 cells xenografted in BALB/c mouse assessed as inhibition of tumor growth at 0.2 mg/kg, po once daily for 14 days measured for 27 days relative to control; format: functional, organism-based; design: dose 0.2 mg/kg
Method in brief: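 Female nu/nu nude mice given 3 × 10^6 A549 cells sc into the right flank, in 200 μL medium. At ~100 mm3, randomized into groups of five. Dosed orally once daily for 14 days in 100 μL ethanol–Tween 80–water (1:1:98), vehicle as control. Tumor volume measured by caliper every 2–3 days; body weight monitored.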

SK-MES-1 = assay: Antiproliferative activity against human SK-MES cells after 3 days by SRB assay; format: functional, cell-based; settings: SK-MES-1, 72 h
Method in brief: (§1)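 Cells seeded at 5 × 10^4 cells/mL and exposed to a range of concentrations for 3 days. Fixed with 10% TCA, then SRB stain read. Growth expressed as % of solvent-treated control. IC50 obtained by nonlinear regression of percent survival versus concentration.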

A549 [2] = assay: Downregulation of phosphorylated Rb expression in human A549 cells at G1 phase at 5 to 100 nM after 24 to 48 hrs by Western blot analysis; format: functional, cell-based
Method in brief: (§2)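 A549 cells treated with a range of concentrations for 24 or 48 h. Lysates run on 6–15% SDS-PAGE and blotted to PVDF, blocked in 5% milk/PBST. Primary antibodies overnight at 4 °C, secondary 2 h at room temperature, ECL detection. Representative of three independent experiments.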

[3] = molecular target: Signal transducer and activator of transcription 3 (Homo sapiens) (UniProt P40763); assay: Inhibition of STAT3 phosphorylation in human A549 cells after 24 hrs by Western blot analysis; format: cell-based
Signal transducer and activator of transcription 3 (Homo sapiens), sequence (P40763 whole entry): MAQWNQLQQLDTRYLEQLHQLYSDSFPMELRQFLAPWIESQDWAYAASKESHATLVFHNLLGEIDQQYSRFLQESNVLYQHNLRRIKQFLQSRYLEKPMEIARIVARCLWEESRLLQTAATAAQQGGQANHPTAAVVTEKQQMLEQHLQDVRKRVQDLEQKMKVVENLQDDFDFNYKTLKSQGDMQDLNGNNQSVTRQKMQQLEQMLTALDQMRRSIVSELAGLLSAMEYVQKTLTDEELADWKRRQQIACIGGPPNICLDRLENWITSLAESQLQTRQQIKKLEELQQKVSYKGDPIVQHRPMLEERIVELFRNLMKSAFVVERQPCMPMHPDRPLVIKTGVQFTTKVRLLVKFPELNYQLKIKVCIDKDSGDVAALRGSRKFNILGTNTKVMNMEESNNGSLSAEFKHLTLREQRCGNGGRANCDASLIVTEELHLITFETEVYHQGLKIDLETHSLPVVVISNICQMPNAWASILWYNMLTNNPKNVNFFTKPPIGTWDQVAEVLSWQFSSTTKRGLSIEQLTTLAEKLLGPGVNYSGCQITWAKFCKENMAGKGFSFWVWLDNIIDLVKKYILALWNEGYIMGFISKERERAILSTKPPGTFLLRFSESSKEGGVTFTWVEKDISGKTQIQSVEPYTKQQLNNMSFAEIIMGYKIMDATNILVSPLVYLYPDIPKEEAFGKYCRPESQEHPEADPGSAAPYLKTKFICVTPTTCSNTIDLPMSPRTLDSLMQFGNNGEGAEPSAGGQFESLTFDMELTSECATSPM
Method in brief: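 A549 cells (RPMI 1640, 10% FBS, 37 °C, 5% CO2) exposed to the compound at various concentrations for 24 or 48 h. Lysates run on 6–15% SDS-PAGE, transferred to PVDF, probed with primary antibodies overnight at 4 °C, and detected by ECL. Blots shown are representative of three independent experiments.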

A549 [4] = assay: Downregulation of c-myc expression in human A549 cells at G1 phase at 5 to 100 nM after 24 to 48 hrs by Western blot analysis; format: functional, cell-based; method in brief: as §2
A549 [5] = assay: Downregulation of CDK2 expression in human A549 cells at G1 phase at 5 to 100 nM after 24 to 48 hrs by Western blot analysis; format: functional, cell-based; method in brief: as §2
A549 [6] = assay: Downregulation of cyclin B1 expression in human A549 cells at G2/M phase at 5 to 100 nM after 24 to 48 hrs by Western blot analysis; format: functional, cell-based; method in brief: as §2
A549 [7] = assay: Cell cycle arrest in human A549 cells assessed as accumulation at G0/G1 phase at 5 nM after 24 hrs by propidium iodide staining-based flow cytometric analysis (reference value: 49.6 %); format: functional
[8] = molecular target: Hepatocyte growth factor receptor (Homo sapiens) (UniProt P08581); assay: Inhibition of c-Met-mediated 4EBP1 phosphorylation in HGF-stimulated human A549 cells pretreated at 5 to 100 nM by Western blot analysis; format: cell-based
Hepatocyte growth factor receptor (Homo sapiens), sequence (P08581 whole entry): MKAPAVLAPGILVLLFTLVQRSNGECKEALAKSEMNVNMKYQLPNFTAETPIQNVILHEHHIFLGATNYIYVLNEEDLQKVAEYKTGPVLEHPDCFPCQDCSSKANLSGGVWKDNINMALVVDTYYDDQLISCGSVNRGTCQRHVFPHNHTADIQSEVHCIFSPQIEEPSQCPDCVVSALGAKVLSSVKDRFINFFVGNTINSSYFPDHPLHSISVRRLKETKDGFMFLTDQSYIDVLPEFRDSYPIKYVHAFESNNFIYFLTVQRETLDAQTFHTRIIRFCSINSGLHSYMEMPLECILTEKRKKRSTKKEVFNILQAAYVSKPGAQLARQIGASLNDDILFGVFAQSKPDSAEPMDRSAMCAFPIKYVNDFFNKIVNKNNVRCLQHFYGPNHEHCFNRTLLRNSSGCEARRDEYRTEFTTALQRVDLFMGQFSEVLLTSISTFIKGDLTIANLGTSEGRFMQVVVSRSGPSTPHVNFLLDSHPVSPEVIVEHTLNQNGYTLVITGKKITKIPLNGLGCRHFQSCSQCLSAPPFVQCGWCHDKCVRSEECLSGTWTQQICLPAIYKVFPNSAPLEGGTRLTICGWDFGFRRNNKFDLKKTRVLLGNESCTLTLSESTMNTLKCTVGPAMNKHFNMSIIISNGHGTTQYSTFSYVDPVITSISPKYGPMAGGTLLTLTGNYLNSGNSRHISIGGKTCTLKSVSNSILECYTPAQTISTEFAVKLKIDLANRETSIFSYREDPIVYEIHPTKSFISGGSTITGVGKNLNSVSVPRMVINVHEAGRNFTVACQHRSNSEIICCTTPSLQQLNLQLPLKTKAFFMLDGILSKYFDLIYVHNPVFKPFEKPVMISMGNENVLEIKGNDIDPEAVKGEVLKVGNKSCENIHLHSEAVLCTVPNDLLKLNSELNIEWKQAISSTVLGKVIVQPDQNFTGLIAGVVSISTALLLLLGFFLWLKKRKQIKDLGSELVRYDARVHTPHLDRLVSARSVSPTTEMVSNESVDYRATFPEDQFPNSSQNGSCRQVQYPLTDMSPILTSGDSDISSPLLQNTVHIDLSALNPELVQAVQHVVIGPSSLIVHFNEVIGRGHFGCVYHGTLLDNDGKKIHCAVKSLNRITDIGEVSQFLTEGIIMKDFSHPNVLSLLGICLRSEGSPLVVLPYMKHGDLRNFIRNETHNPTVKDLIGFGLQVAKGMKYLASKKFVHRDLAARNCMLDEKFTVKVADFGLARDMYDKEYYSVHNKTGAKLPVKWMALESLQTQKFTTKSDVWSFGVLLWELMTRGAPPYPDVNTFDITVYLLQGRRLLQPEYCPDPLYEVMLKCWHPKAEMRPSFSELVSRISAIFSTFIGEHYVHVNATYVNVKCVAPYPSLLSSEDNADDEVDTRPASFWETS
Method in brief: (§3)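 A549 cells pretreated for 2 h with the compound at 5, 20 or 100 nM, then stimulated with HGF (50 ng/mL) for 10 min. c-Met and its downstream signalling proteins read by Western blot (SDS-PAGE, PVDF transfer, ECL detection).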

A549 [9] = assay: Downregulation of CDK4 expression in human A549 cells at G1 phase at 5 to 100 nM after 24 to 48 hrs by Western blot analysis; format: functional, cell-based; method in brief: as §2
A549 [10] = assay: Cell cycle arrest in human A549 cells assessed as accumulation at S phase at 20 nM after 24 hrs by propidium iodide staining-based flow cytometric analysis (reference value: 31.6 %); format: functional
A549 [11] = assay: Antiproliferative activity against human A549 cells assessed as growth inhibition incubated for 24 hrs measured 48 hrs after compound washout by SRB assay; format: functional, cell-based
[12] = Antiproliferative activity against human H1299 cells after 3 days by SRB assay; format: functional, cell-based; settings: NCI-H1299, 72 h; method in brief: as §1
A549 [13] = assay: Cell cycle arrest in human A549 cells assessed as accumulation at G2/M phase at 20 nM after 24 hrs by propidium iodide staining-based flow cytometric analysis (reference value: 18.9 %); format: functional
MRC5 = assay: Antiproliferative activity against human MRC5 cells after 3 days by SRB assay; format: cell-based; settings: mrc5, 72 h; method in brief: as §1
[14] = molecular target: Epidermal growth factor receptor (Homo sapiens) (UniProt P00533); assay: Inhibition of EGFR-mediated ERK1/2 phosphorylation in EGF-stimulated human A549 cells pretreated at 5 to 100 nM by Western blot analysis; format: cell-based
Epidermal growth factor receptor (Homo sapiens), sequence (P00533 whole entry): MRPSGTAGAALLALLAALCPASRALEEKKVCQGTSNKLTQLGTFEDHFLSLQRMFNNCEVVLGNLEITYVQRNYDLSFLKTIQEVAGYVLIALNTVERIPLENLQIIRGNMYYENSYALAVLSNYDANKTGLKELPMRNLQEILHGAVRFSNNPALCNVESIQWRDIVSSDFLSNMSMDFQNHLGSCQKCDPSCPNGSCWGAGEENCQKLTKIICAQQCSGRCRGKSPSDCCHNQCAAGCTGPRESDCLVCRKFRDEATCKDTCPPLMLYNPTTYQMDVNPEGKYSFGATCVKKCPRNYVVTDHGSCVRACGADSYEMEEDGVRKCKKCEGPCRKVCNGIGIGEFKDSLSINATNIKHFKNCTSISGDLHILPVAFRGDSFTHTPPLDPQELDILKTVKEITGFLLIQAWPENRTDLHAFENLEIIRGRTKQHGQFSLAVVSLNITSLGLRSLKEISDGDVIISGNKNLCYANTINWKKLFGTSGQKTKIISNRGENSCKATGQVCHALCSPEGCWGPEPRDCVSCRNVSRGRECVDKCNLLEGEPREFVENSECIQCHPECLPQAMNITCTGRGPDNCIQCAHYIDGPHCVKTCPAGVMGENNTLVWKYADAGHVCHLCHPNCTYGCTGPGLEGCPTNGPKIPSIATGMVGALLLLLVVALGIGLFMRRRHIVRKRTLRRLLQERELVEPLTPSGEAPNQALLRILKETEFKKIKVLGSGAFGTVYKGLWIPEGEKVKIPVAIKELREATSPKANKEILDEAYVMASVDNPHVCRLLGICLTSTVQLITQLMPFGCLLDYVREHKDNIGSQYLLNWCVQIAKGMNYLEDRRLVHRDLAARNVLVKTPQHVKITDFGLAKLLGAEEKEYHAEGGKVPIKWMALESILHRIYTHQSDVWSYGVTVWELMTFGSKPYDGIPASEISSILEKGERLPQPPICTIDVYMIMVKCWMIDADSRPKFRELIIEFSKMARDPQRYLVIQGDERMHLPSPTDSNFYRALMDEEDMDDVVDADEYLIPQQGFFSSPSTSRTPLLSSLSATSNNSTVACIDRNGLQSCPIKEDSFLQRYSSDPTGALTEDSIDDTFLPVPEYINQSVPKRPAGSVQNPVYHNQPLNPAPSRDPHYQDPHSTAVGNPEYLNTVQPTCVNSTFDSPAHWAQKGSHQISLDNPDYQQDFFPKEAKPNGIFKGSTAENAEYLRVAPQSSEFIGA

NCI-H1993 = assay: Antiproliferative activity against human NCI-H1993 cells after 3 days by SRB assay; format: functional, cell-based; settings: NCI-H1993, 72 h
[15] = molecular target: Hepatocyte growth factor receptor (Homo sapiens) (UniProt P08581); assay: Inhibition of c-Met-mediated ERK1/2 phosphorylation in HGF-stimulated human A549 cells pretreated at 5 to 100 nM by Western blot analysis; format: cell-based; method in brief: as §3
[16] = molecular target: Hepatocyte growth factor receptor (Homo sapiens) (UniProt P08581); assay: Inhibition of c-Met-mediated FAK phosphorylation in HGF-stimulated human A549 cells pretreated at 5 to 100 nM by Western blot analysis; format: cell-based; method in brief: as §3
[17] = molecular target: Hepatocyte growth factor receptor (Homo sapiens) (UniProt P08581); assay: Inhibition of c-Met phosphorylation at Tyr1230/1234/1235 in HGF-stimulated human A549 cells pretreated at 5 to 100 nM for 2 hrs by Western blot analysis; format: cell-based; method in brief: as §3
HCT-116 = assay: Antiproliferative activity against human HCT116 cells after 3 days by SRB assay; format: functional, cell-based; settings: HCT-116, 72 h; method in brief: as §1
SK-HEP1 = assay: Antiproliferative activity against human SKHEP1 cells after 3 days by SRB assay; format: functional, cell-based; settings: SK-HEP1, 72 h; method in brief: as §1
[18] = molecular target: Epidermal growth factor receptor (Homo sapiens) (UniProt P00533); assay: Inhibition of EGFR-mediated Akt phosphorylation in EGF-stimulated human A549 cells pretreated at 20 nM by Western blot analysis; format: cell-based
Method in brief: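 A549 cells serum-starved 24 h, pretreated with 20 nM compound for 2 h, then stimulated with EGF (10 ng/mL) for 10 min. Levels of EGFR, Akt and ERK read by Western blot.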

A549 [19] = assay: Antiproliferative activity against human A549 cells after 3 days by SRB assay; format: functional, cell-based; settings: A549, 72 h; method in brief: as §1
SW480 = assay: Antiproliferative activity against human SW480 cells after 3 days by SRB assay; format: functional, cell-based; settings: SW480, 72 h; method in brief: as §1
A549 [20] = assay: Cell cycle arrest in human A549 cells assessed as accumulation at G0/G1 phase at 20 nM after 48 hrs by propidium iodide staining-based flow cytometric analysis (reference value: 49.6 %); format: functional
Mus musculus = assay: Toxicity in BALB/c mouse xenografted with human A549 cells in assessed as body weight at 0.5 mg/kg, po once daily for 14 days measured for 27 days relative to control; format: organism-based; design: dose 0.5 mg/kg, route oral; settings: in vivo, 648 h
Method in brief: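 Female nu/nu mice were injected sc in the right flank with 3 × 10^6 A549 cells. At about 100 mm3 tumour volume, mice were randomised into groups of five. Compound was given orally at 0.2 or 0.5 mg/kg once daily for 14 days in ethanol/Tween 80/H2O (1:1:98). Body weight and overt toxicity were monitored against vehicle controls.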

T47D = assay: Antiproliferative activity against human T47D cells after 3 days by SRB assay; format: functional, cell-based; settings: 72 h; method in brief: as §1
A549 [21] = assay: Cell cycle arrest in human A549 cells assessed as accumulation at G2/M phase at 100 nM after 48 hrs by propidium iodide staining-based flow cytometric analysis (reference value: 18.9 %); format: functional

Compound: C=C(C)[C@@]12O[C@@]3(/C=C/C=C/CCCCC)O[C@@H]1[C@@H]1[C@@H]4O[C@]4(CO)[C@@H](O)[C@]4(O)C(=O)C(C)=C[C@H]4[C@@]1(O3)[C@H](C)[C@H]2OC(C)=O [YUANHUADINE]
- growth inhibition (GI) (A549 [1]): Active
- IC50 (SK-MES-1): < 1 pM
- Activity (A549 [2]): Active
- inhibition [3]: Dose-dependent effect
- Activity (A549 [4]): Active
- Activity (A549 [5]): Active
- Activity (A549 [6]): Active
- Activity (A549 [7]): 67%
- inhibition [8]: Active
- Activity (A549 [9]): Active
- Activity (A549 [10]): 7.3%
- growth inhibition (GI) (A549 [11]): inactive
- IC50 [12]: 5.6 µM
- Activity (A549 [13]): 24.5%
- growth inhibition (GI) (MRC5): Non-toxic
- inhibition [14]: Active
- IC50 (NCI-H1993): 0.0047 µM
- inhibition [15]: Active
- inhibition [16]: Active
- inhibition [17]: Active
- IC50 (HCT-116): 10.2 µM
- IC50 (SK-HEP1): 12.9 µM
- inhibition [18]: Active
- IC50 (A549 [19]): 0.012 µM
- IC50 (SW480): 11.8 µM
- Activity (A549 [20]): 62.2%
- Activity (Mus musculus): Non-toxic
- IC50 (T47D): 12.7 µM
- Activity (A549 [21]): 26.3%
